Measured values reported in ChEMBL document CHEMBL4340559, “Design and synthesis of functionalized coumarins as potential anti-austerity agents that eliminates cancer cells' tolerance to nutrition starvation” (Bioorg Med Chem Lett, 2019).
Active and inactive are the calls of the source. The calls are words filed in the database; no cut-off is given here.

Tests used:
PANC-1 [1] = assay: Antiausteritic activity against human PANC1 cells in nutrient-deprived medium measured after 24 hrs by WST8 assay; assay type: functional
PANC-1 [2] = assay: Cytotoxic activity against human PANC1 cells in nutrient-rich medium measured after 24 hrs by WST8 assay; assay type: cell-based; conditions: panc-1, 24 h
PANC-1 [3] = assay: Antiausteritic activity against human PANC1 cells in nutrient deprived medium assessed as appearance of rounded cells at 1.25 uM after 24 hrs by ethidium bromide/acridine orange staining based phase contrast microscopic method; assay type: functional, cell-based
Method in brief: (§1)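 PANC-1 cells exposed 24 h in nutrient-deprived medium (NDM) alongside untreated control, then stained with ethidium bromide/acridine orange. AO enters all cells and fluoresces green. EB enters only dead or dying cells and fluoresces red. Cells were scored by fluorescence colour and morphology.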

PANC-1 [4] = assay: Antiausteritic activity against human PANC1 cells in nutrient deprived medium assessed as plasma blebbing at 1.25 uM after 24 hrs by ethidium bromide/acridine orange staining based phase contrast microscopic method; assay type: functional, cell-based; method in brief: as §1
PANC-1 [5] = assay: Antiausteritic activity against human PANC1 cells in nutrient deprived medium assessed as rupture of cell membrane at 1.25 uM after 24 hrs by ethidium bromide/acridine orange staining based phase contrast microscopic method; assay type: functional; method in brief: as §1
PANC-1 [6] = assay: Inhibition of colony formation in human PANC1 cells at 12.5 uM in the nutrient rich DMEM media treated for 24 hrs followed by compound washout and subsequent incubation for 10 days by crystal violet staining based assay relative to untreated control; assay type: functional
Method in brief: (§2)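 PANC-1 cells were exposed 24 h to 12.5, 25 or 50 μM in nutrient-rich DMEM. Medium was then replaced with fresh DMEM and cells grown 10 d to form colonies. Read-out was the average area occupied by colonies relative to untreated control wells. Three replications; significance set at p < 0.05 versus control.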

PANC-1 [7] = assay: Inhibition of colony formation in human PANC1 cells at 25 uM in the nutrient rich DMEM media treated for 24 hrs followed by compound washout and subsequent incubation for 10 days by crystal violet staining based assay relative to untreated control; assay type: functional; method in brief: as §2
PANC-1 [8] = assay: Inhibition of colony formation in human PANC1 cells at 50 uM in the nutrient rich DMEM media treated for 24 hrs followed by compound washout and subsequent incubation for 10 days by crystal violet staining based assay relative to untreated control; assay type: functional; method in brief: as §2
PANC-1 [9] = assay: Inhibition of colony formation in human PANC1 cells at 12.5 to 50 uM in the nutrient rich DMEM media treated for 24 hrs followed by compound washout and subsequent incubation for 10 days by crystal violet staining based assay; assay type: functional, cell-based; method in brief: as §2
PANC-1 [10] = assay: Antiausteritic activity against human PANC1 cells in nutrient deprived medium assessed as inhibition of cell mobility at 5 uM measured within 4 hrs by automated time-lapse microscopic method; assay type: functional, cell-based
Method in brief: (§3)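 PANC-1 cells in NDM were held in a stage-top incubator with 5 μM compound, with untreated NDM control run alongside. Images were captured every 10 min for 24 h. Mobility, shrinkage and death were followed over time.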

PANC-1 [11] = assay: Antiausteritic activity against human PANC1 cells in nutrient deprived medium assessed as cell shrinkage at 5 uM measured at 7 hrs by automated time-lapse microscopic method; assay type: functional, cell-based; method in brief: as §3
PANC-1 [12] = assay: Antiausteritic activity against human PANC1 cells in nutrient deprived medium assessed as cell death at 5 uM measured at 13 to 20 hrs by automated time-lapse microscopic method; assay type: functional, cell-based; method in brief: as §3
PANC-1 [13] = assay: Antiausteritic activity against human PANC1 cells in nutrient deprived medium assessed as leakage of cellular contents into culture media at 1.25 uM after 24 hrs by ethidium bromide/acridine orange staining based phase contrast microscopic method; assay type: functional, cell-based; method in brief: as §1

SMILES | PC50 (PANC-1 [1]) [µM] | Activity (PANC-1 [2]) | also measured
O=C(NCCCc1ccccc1)c1cc2ccccc2oc1=O | >100 | Non-Toxic | 
O=C(NCCCc1ccccc1)c1cc2c(O)cccc2oc1=O | >100 | Non-Toxic | 
O=C(NCCCc1ccc(Cl)cc1)c1cc2ccc(O)cc2oc1=O | 0.51 | Non-Toxic | 
O=C(NCCCc1ccc(Cl)cc1Cl)c1cc2ccc(O)cc2oc1=O | 3.45 | Non-Toxic | 
O=C(NCCCc1ccccc1Cl)c1cc2ccc(O)cc2oc1=O | 12.6 | Non-Toxic | 
O=C(NCCCc1cccc(Cl)c1Cl)c1cc2ccc(O)cc2oc1=O | 7.48 | Non-Toxic | 
O=C(NCCc1ccccc1)c1cc2ccc(O)cc2oc1=O | >100 | Non-Toxic | 
O=C(NCCCCc1ccccc1)c1cc2ccc(O)cc2oc1=O | 4.7 | Non-Toxic | 
O=C(NCCCc1cccc(Cl)c1)c1cc2ccc(O)cc2oc1=O | 3.92 | Non-Toxic | 
O=C(NCCCc1ccccc1)c1cc2cccc(O)c2oc1=O | 3.28 | Non-Toxic | 
O=C(NCCCC1CCCCC1)c1cc2ccc(O)cc2oc1=O | 2.19 | Non-Toxic | 
O=C(NCCCc1ccccc1)c1cc2cc(O)ccc2oc1=O | >100 | Non-Toxic | 
O=C(NCCCc1ccccc1)c1cc2ccc(O)cc2oc1=O | 0.44 | Non-Toxic | Activity (PANC-1 [3]): Active; Activity (PANC-1 [4]): Active; Activity (PANC-1 [5]): Active; inhibition at 12.5 µM (PANC-1 [6]): 8%; inhibition at 25 µM (PANC-1 [7]): 11%; inhibition at 50 µM (PANC-1 [8]): 19%; inhibition (PANC-1 [9]): Dose-dependent effect; Activity (PANC-1 [10]): Active; Activity (PANC-1 [11]): Active; Activity (PANC-1 [12]): Active; Activity (PANC-1 [13]): Active
O=C(NCc1ccccc1)c1cc2ccc(O)cc2oc1=O | >100 | Non-Toxic | 
